In ChEMBL document CHEMBL5058577, “EUbOPEN Chemogenomics Library 2 (Multiplex)” (2022):

Tested on: U2OS
Assay: Multiplex assay against U2OS
Assay type: toxicity, cell-based
Settings: human
Method in brief: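 Per cents of healthy-nucleus cells form the tubulin, mitochondrial-mass and membrane-permeability phenotype values. Live cells were stained at seeding with Hoechst33342, BioTracker Green Microtubule Cytoskeleton Dye, MitoTracker Red and Annexin V Alexa Fluor 680. After compound addition they were imaged on a CQ1 microscope at 37°C and 5% CO2, and CellPathfinder machine-learning gating split them into Hoechst high-intensity objects or normal cells, normal cells into healthy, pyknosed or fragmented nuclei, and pyknosed cells into mitotic or apoptotic.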

[1] = 12 h, 1 µM, compound concentration 1 uM, replicate 1
[2] = 12 h, 1 µM, compound concentration 1 uM, replicate 2
[3] = 12 h, 10 µM, compound concentration 10 uM, replicate 1
[4] = 12 h, 10 µM, compound concentration 10 uM, replicate 2
[5] = 24 h, 1 µM, compound concentration 1 uM, replicate 1
[6] = 24 h, 1 µM, compound concentration 1 uM, replicate 2
[7] = 24 h, 10 µM, compound concentration 10 uM, replicate 1
[8] = 24 h, 10 µM, compound concentration 10 uM, replicate 2
[9] = 48 h, 1 µM, compound concentration 1 uM, replicate 1
[10] = 48 h, 1 µM, compound concentration 1 uM, replicate 2
[11] = 48 h, 10 µM, compound concentration 10 uM, replicate 1
[12] = 48 h, 10 µM, compound concentration 10 uM, replicate 2

Compound: CN(C)c1ccnc2sc3c(=O)n(N4CCCCCC4)cnc3c12
- Population Apoptotic (%) [1]: 81%
- Population Fragmented Nuclei (%) [1]: 19%
- Population Healthy Nuclei (%) [1]: 72%
- Population Hoechst High Intensity Objects (%) [1]: 1%
- Population Membrane Permeable-Phenotype (%) [1]: 4%
- Population Mitochondria Different-Phenotype (%) [1]: 2%
- Population Mitotic Cells (%) [1]: 18%
- Population Normal (%) [1]: 98%
- Population Pyknosed Nuclei (%) [1]: 7%
- Population Tubulin-Different-Phenotype (%) [1]: 2%
- Total Cell Count [1]: 284
- Population Apoptotic (%) [2]: 87%
- Population Fragmented Nuclei (%) [2]: 16%
- Population Healthy Nuclei (%) [2]: 77%
- Population Membrane Permeable-Phenotype (%) [2]: 6%
- Population Mitotic Cells (%) [2]: 12%
- Population Pyknosed Nuclei (%) [2]: 6%
- Total Cell Count [2]: 132
- Population Apoptotic (%) [3]: 41%
- Population Fragmented Nuclei (%) [3]: 30%
- Population Healthy Nuclei (%) [3]: 56%
- Population Hoechst High Intensity Objects (%) [3]: 4%
- Population Membrane Permeable-Phenotype (%) [3]: 30%
- Population Mitochondria Different-Phenotype (%) [3]: 14%
- Population Mitotic Cells (%) [3]: 58%
- Population Normal (%) [3]: 95%
- Population Pyknosed Nuclei (%) [3]: 12%
- Population Tubulin-Different-Phenotype (%) [3]: 20%
- Total Cell Count [3]: 249
- Population Apoptotic (%) [4]: 88%
- Population Fragmented Nuclei (%) [4]: 18%
- Population Healthy Nuclei (%) [4]: 71%
- Population Hoechst High Intensity Objects (%) [4]: 5%
- Population Membrane Permeable-Phenotype (%) [4]: 23%
- Population Mitochondria Different-Phenotype (%) [4]: 27%
- Population Mitotic Cells (%) [4]: 11%
- Population Normal (%) [4]: 94%
- Population Pyknosed Nuclei (%) [4]: 9%
- Population Tubulin-Different-Phenotype (%) [4]: 22%
- Total Cell Count [4]: 101
- Population Apoptotic (%) [5]: 87%
- Population Fragmented Nuclei (%) [5]: 16%
- Population Healthy Nuclei (%) [5]: 72%
- Population Hoechst High Intensity Objects (%) [5]: 2%
- Population Membrane Permeable-Phenotype (%) [5]: 3%
- Population Mitochondria Different-Phenotype (%) [5]: 3%
- Population Mitotic Cells (%) [5]: 12%
- Population Normal (%) [5]: 97%
- Population Pyknosed Nuclei (%) [5]: 10%
- Population Tubulin-Different-Phenotype (%) [5]: 1%
- Total Cell Count [5]: 326
- Population Apoptotic (%) [6]: 72%
- Population Fragmented Nuclei (%) [6]: 15%
- Population Healthy Nuclei (%) [6]: 76%
- Population Membrane Permeable-Phenotype (%) [6]: 6%
- Population Mitotic Cells (%) [6]: 27%
- Population Pyknosed Nuclei (%) [6]: 7%
- Population Tubulin-Different-Phenotype (%) [6]: 4%
- Total Cell Count [6]: 150
- Population Apoptotic (%) [7]: 68%
- Population Fragmented Nuclei (%) [7]: 28%
- Population Healthy Nuclei (%) [7]: 56%
- Population Hoechst High Intensity Objects (%) [7]: 4%
- Population Membrane Permeable-Phenotype (%) [7]: 22%
- Population Mitochondria Different-Phenotype (%) [7]: 15%
- Population Mitotic Cells (%) [7]: 31%
- Population Normal (%) [7]: 95%
- Population Pyknosed Nuclei (%) [7]: 15%
- Population Tubulin-Different-Phenotype (%) [7]: 14%
- Total Cell Count [7]: 260
- Population Apoptotic (%) [8]: 100%
- Population Fragmented Nuclei (%) [8]: 11%
- Population Healthy Nuclei (%) [8]: 75%
- Population Hoechst High Intensity Objects (%) [8]: 3%
- Population Membrane Permeable-Phenotype (%) [8]: 23%
- Population Mitochondria Different-Phenotype (%) [8]: 25%
- Population Mitotic Cells (%) [8]: 0%
- Population Normal (%) [8]: 96%
- Population Pyknosed Nuclei (%) [8]: 13%
- Population Tubulin-Different-Phenotype (%) [8]: 24%
- Total Cell Count [8]: 108
- Population Apoptotic (%) [9]: 90%
- Population Fragmented Nuclei (%) [9]: 17%
- Population Healthy Nuclei (%) [9]: 74%
- Population Hoechst High Intensity Objects (%) [9]: 2%
- Population Membrane Permeable-Phenotype (%) [9]: 4%
- Population Mitochondria Different-Phenotype (%) [9]: 1%
- Population Mitotic Cells (%) [9]: 9%
- Population Normal (%) [9]: 97%
- Population Pyknosed Nuclei (%) [9]: 8%
- Population Tubulin-Different-Phenotype (%) [9]: 2%
- Total Cell Count [9]: 486
- Population Apoptotic (%) [10]: 92%
- Population Fragmented Nuclei (%) [10]: 15%
- Population Healthy Nuclei (%) [10]: 72%
- Population Membrane Permeable-Phenotype (%) [10]: 5%
- Population Mitochondria Different-Phenotype (%) [10]: 5%
- Population Mitotic Cells (%) [10]: 7%
- Population Pyknosed Nuclei (%) [10]: 11%
- Total Cell Count [10]: 239
- Population Apoptotic (%) [11]: 68%
- Population Fragmented Nuclei (%) [11]: 28%
- Population Healthy Nuclei (%) [11]: 57%
- Population Hoechst High Intensity Objects (%) [11]: 4%
- Population Membrane Permeable-Phenotype (%) [11]: 15%
- Population Mitochondria Different-Phenotype (%) [11]: 11%
- Population Mitotic Cells (%) [11]: 31%
- Population Normal (%) [11]: 95%
- Population Pyknosed Nuclei (%) [11]: 14%
- Population Tubulin-Different-Phenotype (%) [11]: 7%
- Total Cell Count [11]: 325
- Population Apoptotic (%) [12]: 72%
- Population Fragmented Nuclei (%) [12]: 15%
- Population Healthy Nuclei (%) [12]: 61%
- Population Hoechst High Intensity Objects (%) [12]: 9%
- Population Membrane Permeable-Phenotype (%) [12]: 21%
- Population Mitochondria Different-Phenotype (%) [12]: 19%
- Population Mitotic Cells (%) [12]: 27%
- Population Normal (%) [12]: 90%
- Population Pyknosed Nuclei (%) [12]: 22%
- Population Tubulin-Different-Phenotype (%) [12]: 23%
- Total Cell Count [12]: 140
